The subject of experiment [1] is Streptococcus pneumoniae. In words: Inhibition of Streptococcus pneumoniae MurF using D-Ala-D-Ala/UMtri-L-Lys as substrate assessed as residual activity at 100 uM after 15 mins by Malachite green method. An outline of the steps:
(§1)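 Purified S. pneumoniae MurF in 50 mM Hepes pH 8.0, 50 mM MgCl2, 0.005% Triton X-114, with D-Ala-D-Ala, UMtri-L-Lys and ATP. Compound was added in DMSO (5% v/v final). Reactions ran 15 min at 37 °C, were stopped with Biomol malachite green reagent, and A650 was measured after 5 min. Runs were in duplicate. Residual activity was versus DMSO controls. IC50 was from seven concentrations.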

The test system of experiment [2] is Escherichia coli. Briefly: Antimicrobial activity against Escherichia coli AB734 by broth microdilution method. Type of experiment: functional, organism-based. An outline of the steps: (§2)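 Broth microdilution MIC per CLSI guidelines in Mueller-Hinton broth. E. coli 1411 and AB734 were also tested with added polymyxin B nonapeptide to permeabilise the outer membrane.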

The test system of experiment [3] is Staphylococcus aureus. In words: Inhibition of Staphylococcus aureus MurF using D-Ala-D-Ala/UMtri-L-Lys as substrate assessed as residual activity at 100 uM after 15 mins by Malachite green method. The method, boiled down:
(§3)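 S. aureus MurF, purified, assayed in 50 mM Hepes pH 8.0 with 20 mM MgCl2 and 0.005% Triton X-114, with D-Ala-D-Ala, UMtri-L-Lys and ATP. Compound was in DMSO (5% v/v final). After 15 min at 37 °C, Biomol reagent was added and A650 was read 5 min later. Duplicates were run. Residual activity was relative to 5% DMSO controls. IC50 was read as 50% residual activity across seven concentrations.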

The test system of experiment [4] is Escherichia coli. Briefly: Inhibition of Escherichia coli MurF using D-Ala-D-Ala/UMtri-mDAP as substrate assessed as residual activity at 100 uM after 15 mins by Malachite green method. An outline of the steps: (§4)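 Purified E. coli MurF in 50 mM Hepes pH 8.0, 50 mM MgCl2, 0.005% Triton X-114, with D-Ala-D-Ala, UMtri-mDAP and ATP. Compound was added in DMSO (final 5% v/v). Mixtures were incubated 15 min at 37 °C, quenched with Biomol reagent, and absorbance was read at 650 nm after 5 min. Runs were in duplicate. Residual activity was taken versus DMSO-only controls. IC50 came from residual activity at seven concentrations.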

For experiment [5], the system named is Escherichia coli. In words: Antimicrobial activity against Escherichia coli 1411 by broth microdilution method. In kind it is functional, organism-based. An outline of the steps: as §2
Experiment [6] deals with Staphylococcus aureus. In words: Antimicrobial activity against Staphylococcus aureus SH1000 by broth microdilution method. Type of experiment: functional, organism-based. An outline of the steps: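 MIC by broth microdilution in Mueller-Hinton broth following CLSI guidelines.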
Experiment [7] relates to Streptococcus pneumoniae. In words: Antimicrobial activity against Streptococcus pneumoniae R6 by broth microdilution method. In kind it is functional. An outline of the steps:
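MIC by CLSI broth microdilution in Mueller-Hinton broth supplemented with 5% (v/v) lysed horse blood.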

The nature of experiment [8]: Inhibition of Streptococcus pneumoniae MurF.
Experiment [9] is described as follows: Inhibition of Streptococcus pneumoniae MurF using D-Ala-D-Ala/UMtri-L-Lys as substrate after 15 mins by Malachite green method. An outline of the steps:
as §1

Experiment [10] is described as follows: Inhibition of Escherichia coli MurF using D-Ala-D-Ala/UMtri-mDAP as substrate after 15 mins by Malachite green method. An outline of the steps: as §4
Experiment [11] can be described thus: Inhibition of Staphylococcus aureus MurF using D-Ala-D-Ala/UMtri-L-Lys as substrate after 15 mins by Malachite green method. An outline of the steps:
as §3

Values after ≈ are worked out from the molar mass of the structure shown. Active and inactive are the calls of the source. No cut-off for these calls is given here.

As to `CCOC(=O)C1CCN(S(=O)(=O)c2cc(C(=O)Nc3sc4c(c3C#N)CCCC4)c(Cl)cc2Cl)CC1`, the values for the Activity in [1], in [3] and in experiment [4] were 100%, 100% and 95%, respectively. The outcome in experiment [2], in experiment [5] and in [6] was inactive.

`N#Cc1c(NC(=O)c2cc(S(=O)(=O)N3CCNC(=O)C3)c(Cl)cc2Cl)sc2c1CCCC2`: the Activity was 89% in experiment [1], 95% in experiment [3] and 91% in experiment [4]. For the same compound, the outcome in experiment [2], in experiment [5] and in experiment [6] was inactive.

Consider `N#Cc1ccc(N2CCc3c(sc(NC(=O)c4cc(S(=O)(=O)N5CCOCC5)c(Cl)cc4Cl)c3C#N)C2)cc1`, for which the values for the Activity in [1], in experiment [3] and in experiment [4] were 63%, 85% and 95%, respectively. Also, the outcome in experiment [2], in experiment [5] and in experiment [6] was inactive. The MIC in experiment [7] is above 128 µg/mL.

Turning to `N#Cc1c(NC(=O)c2cc(S(=O)(=O)N3CCOCC3)c(Cl)cc2Cl)sc2c1CCN(c1ccc([N+](=O)[O-])cc1)C2`, the Activity in [1] amounted to 80%; in experiment [3] it was 83%; in experiment [4], 74%. Further, the outcome in experiment [2], in experiment [5] and in experiment [6] was inactive. The same compound gave an MIC in experiment [7] above 128 µg/mL.

As to `N#Cc1c(NC(=O)c2cc(S(=O)(=O)N3CCSC3)c(Cl)cc2Cl)sc2c1CCCC2`, the Activity in [1] amounted to 66%; in experiment [3] it was 85%; in [4], 104%. For the same compound, the outcome in [2], in experiment [5] and in experiment [6] was inactive. In experiment [7], this compound returned an MIC above 128 µg/mL.

`N#Cc1c(NC(=O)c2cc(S(=O)(=O)N3CCOCC3)c(Cl)cc2Cl)sc2c1CC[C@@H](c1ccc(O)cc1)C2` had an IC50 in [8] of 0.022 µM.

For `N#Cc1c(NC(=O)c2cc(S(=O)(=O)N3CCOCC3)c(Cl)cc2Cl)sc2c1CCCC2`, the values for the IC50 in [9] and in experiment [8] were 4 µM and 1 µM, respectively. In addition, the minimum inhibitory concentration (MIC) in [7] came to 64 µg/mL (≈ 128 µM). Besides, the Activity in experiment [3] was 107%; in experiment [4] it was 100%.

With `N#Cc1c(NC(=O)c2cc(S(=O)(=O)N3CCSCC3)c(Cl)cc2Cl)sc2c1CCCC2`, the Activity in [1] was 42%; in [3] it was 95%; in [4] it was 91%. The result in experiment [2], in experiment [5] and in experiment [6] was inactive. Besides, the MIC in experiment [7] is above 128 µg/mL.

In the case of `COC(=O)c1ccc(CN2CCc3c(sc(NC(=O)c4cc(S(=O)(=O)N5CCOCC5)c(Cl)cc4Cl)c3C#N)C2)cc1`, the IC50 came to 0.72 µM in experiment [9], 59 µM in experiment [10] and 88 µM in experiment [11]. Also, the outcome in [2], in [5] and in experiment [6] was inactive. The compound further yielded an MIC in [7] above 128 µg/mL.

On to `COc1cc(CN2CCc3c(sc(NC(=O)c4cc(S(=O)(=O)N5CCOCC5)c(Cl)cc4Cl)c3C#N)C2)cc(OC)c1O`, for which the values for the IC50 in experiment [9], in experiment [10] and in experiment [11] were 48 µM, 78 µM and 84 µM, respectively. Moreover, the outcome in experiment [2], in experiment [5] and in [6] was inactive. This compound registered an MIC in experiment [7] of 16 µg/mL (≈ 24 µM).

`CC1CCN(S(=O)(=O)c2cc(C(=O)Nc3sc4c(c3C#N)CCCC4)c(Cl)cc2Cl)CC1`: the Activity in experiment [1] was 90%; in [3], 80%; in experiment [4], 87%. For the same compound, the outcome in [2], in experiment [5] and in [6] was inactive.

On to `CC(=O)Oc1ccc(CN2CCc3c(sc(NC(=O)c4cc(S(=O)(=O)N5CCOCC5)c(Cl)cc4Cl)c3C#N)C2)cc1OC(C)=O`, for which the values for the IC50 in [9], in experiment [10] and in experiment [11] were 3.03 µM, 88 µM and 89 µM, respectively. Moreover, the outcome in experiment [2], in [5] and in experiment [6] was inactive. The compound also displayed an MIC in experiment [7] above 128 µg/mL.

Consider `N#Cc1c(NC(=O)c2cc(S(=O)(=O)N3CCOCC3)c(Cl)cc2Cl)sc2c1CCN(Cc1cccc(O)c1)C2`, for which the figures for the IC50 in [9], in experiment [10] and in [11] were 0.42 µM, 81 µM and 91 µM, respectively. The outcome in experiment [2], in experiment [5] and in experiment [6] was inactive. The MIC in experiment [7] is 16 µg/mL (≈ 26.3 µM).

Turning to `N#Cc1c(NC(=O)c2cc(S(=O)(=O)N3CCOCC3)c(Cl)cc2Cl)sc2c1CCN(Cc1ccc(C(=O)O)cc1)C2`, the figures for the half-maximal inhibitory concentration (IC50) in experiment [9], in [10] and in experiment [11] were 0.86 µM, 118 µM and 110 µM, respectively. Moreover, the outcome in [2], in experiment [5] and in experiment [6] was inactive. Besides, the MIC in experiment [7] was above 128 µg/mL.

In the case of `CCOC(=O)c1ccc(N2CCc3c(sc(NC(=O)c4cc(S(=O)(=O)N5CCOCC5)c(Cl)cc4Cl)c3C#N)C2)cc1`, the figures for the Activity in experiment [1], in [3] and in experiment [4] were 80%, 79% and 98%, respectively. Also, the outcome in [2], in [5] and in experiment [6] was inactive. This compound displayed an MIC in experiment [7] above 128 µg/mL.

For the origin of these results see ChEMBL document CHEMBL2406982, “Structure-activity relationships of new cyanothiophene inhibitors of the essential peptidoglycan biosynthesis enzyme MurF” (Eur J Med Chem, 2013).
